# High-throughput results from PubChem BioAssay.
# NALP1 inh – inhibitors of NALP1 inflammasome in yeast; 280,000 tested, 0.61% active; S. cerevisiae NALP1/ASC/caspase-1 growth, X-gal OD620, 72 h; inhibition, % at 10 µM; AID 2071; in the data active means inhibition mostly above about 24%, no sharp cut-off; inactive means mostly below about 32%
# Mot1-301 SUMO – blocks SUMOylation pathway, rescuing yeast Mot1-301 growth; AID 2716; 320,000 tested, 1% active; S. cerevisiae Mot1-301 growth rescue, ATP luminescence, 38.5C; percent above DMSO median, 100 means doubled; growth rescue, % at 18.8 µM;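 active means every valid replicate shows activation above 250% relative to neutral control wells; inactive means the rest, any valid replicate at or below 250%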;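 further: OY570 slx delta 5 strain wells were the positive control but not used for scaling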
# VIM-2 inh – blocks Pseudomonas aeruginosa VIM-2 metallo-beta-lactamase | purified VIM-2, nitrocefin hydrolysis, epi-absorbance fluorescence | inhibition, % at 5.6 µM | 290,000 tested, 0.89% active;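 active means inhibition above the mean of all tested compounds plus 3 SD, cutoff set per screening run, cut at about 7.5% in these data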;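 further: red hydrolysis product quenches plate fluorescence so inhibitors raise well fluorescence; 0% = enzyme with DMSO and 100% = DMSO without enzyme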
# PolyA inh – blocks polyadenylation in yeast reporter cells | S. cerevisiae SKY197-pL101 polyadenylation reporter, beta-gal luminescence; efflux-impaired pdr1/pdr3 knockout yeast; score 100 = 6 SD above DMSO | activity score, % at 12 µM | 300,000 tested, 0.02% active;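 active means lowest replicate activity score at least 50, where 100 means six control SD above control mean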;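 further: yeast exposed to compound for 9 h at 30 °C; higher score means more reporter readthrough which indicates perturbed polyadenylation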
# IMP-1 inhibitor – inhibitors of Pseudomonas aeruginosa IMP-1 metallo-beta-lactamase; purified IMP-1, nitrocefin hydrolysis, epi-absorbance fluorescence; inhibition, % at 5.6 µM; 290,000 tested, 0.45% active;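 active means inhibition above the mean plus 3 SD of all compounds in the same screening run, cut at about 4.5% in these data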;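 further: 0% = IMP-1 with DMSO and 100% = DMSO wells lacking enzyme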
#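 Assay system: purified recombinant IMP-1 beta-lactamase. Input: IMP-1 0.2 nM before substrate addition. Buffer or medium: Zinc- and detergent-supplemented HEPES buffer, pH 7.1. Schedule: 25 °C, 15 min preincubation, 25 min reaction. Signal: Epi-absorbance fluorescence, 480 nm excitation, 530 nm emission. Evaluation: percent inhibition from optical density relative to buffer-blank wells.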
# NLRP3 yeast inh – inhibitors of NALP3 inflammasome in yeast. 330,000 tested, 0.39% active. inhibition, % at 10 µM. Yeast reconstituted NLRP3/ASC/caspase-1, beta-gal luminescence, 24 h;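 active means inhibition of 50% or more; inactive means inhibition below 50%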;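 further: plate controls were induced DMSO wells for no effect and uninduced yeast grown without galactose for full effect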
# NALP3 yeast conf – NALP3 inhibition confirmation in yeast. shares compounds with NLRP3 yeast inh. yeast expressing human NALP3, luminescence. inhibition, % at 10 µM. 1,300 tested, 81% active. AID 435006; in the data active means inhibition above about 48%
# Casp1 ASC ctr – active in yeast caspase-1-ASC counter-screen for NALP3 inhibitors. shares compounds with NLRP3 yeast inh. yeast expressing Caspase-1-ASC, luminescence counter screen. inhibition, % at 10 µM. 1,000 tested, 66% active. AID 488784
# NALP3 yeast rt – yeast NALP3 inhibition, confirmed on retest | shares compounds with NLRP3 yeast inh | yeast expressing human NALP3, luminescence read-out | inhibition, % at 10 µM | 1,000 tested, 53% active
# * hit, by the source's call; x = not tested or not shown. Most compounds without a hit are left out; they make up all but 2.9% or so of the library. Unless noted, no stated cut-off is given here; in the data, active means inhibition above about 50%; inactive means the rest.
SMILES,NALP1 inh,Mot1-301 SUMO,VIM-2 inh,PolyA inh,IMP-1 inhibitor,NLRP3 yeast inh,NALP3 yeast conf,others
COCCNC(=O)Cn1cc(C(=O)c2ccccc2F)c2ccccc21,x,-13,0,-1,-1,12,x,
C[C@]1(O)CCC2C3CC[C@@H]4CC(=O)CC[C@]4(C)C3CC[C@@]21C (stereo partly drawn),x,-18,x,x,x,55*,69*,Casp1 ASC ctr=68*;NALP3 yeast rt=42
CN(C)C(Cc1ccc(C#N)cc1)C(=O)c1ccccc1 (stereo not drawn),35,13,-1,-2,1,8,x,
COc1ccc(C(=O)C(Cc2ccccc2)N(C)C)cc1 (stereo not drawn),40,2,0,3,-5,56*,72*,Casp1 ASC ctr=44;NALP3 yeast rt=39
CC(=O)O[C@H]1CC[C@@]2(C)C(=CC[C@@H]3[C@@H]2CC[C@]2(C)C(=O)CC[C@@H]32)C1,x,483*,x,x,x,58*,59*,Casp1 ASC ctr=59*;NALP3 yeast rt=40
CCN(CCNc1ccc([N+](=O)[O-])c2cccnc12)S(=O)(=O)c1ccc(Cl)cc1,-3,9,1,-31,-1,50*,65*,Casp1 ASC ctr=37;NALP3 yeast rt=34
CCCN1CCC[C@@H](c2cccc(O)c2)C1,x,-8,x,x,x,25,x,
O=C(O)c1ccccc1N=Nc1c(O)[nH]c(=O)[nH]c1=O,1,7,-3,-22,-4,-1,x,
CN(C)C(Cc1ccccc1)C(=O)c1ccc(-c2ccccc2)cc1 (stereo not drawn),27,43,-5,-8,-6,56*,67*,Casp1 ASC ctr=55*;NALP3 yeast rt=62*
C[C@]12CCC3[C@@H](CCC4=CC(=O)CC[C@@]43CO)C1CCC2=O (stereo partly drawn),23,14,-3,6,-1,1,x,
CN1CCC(O)(c2ccc(Cl)cc2)C(C(=O)c2ccc(Cl)cc2)C1 (stereo not drawn),5,0,-3,-16,-3,5,x,
COc1ccc(NC(=O)[C@@H](NC(=O)N2C[C@H]3C[C@@H](C2)c2cccc(=O)n2C3)C(C)C)cc1,4,1,-2,-20,-1,-7,x,
C[C@]12CCC(=O)C[C@H]1CC[C@@H]1[C@@H]2CC[C@]2(C)C(=O)CC[C@@H]12,x,x,x,x,x,66*,70*,Casp1 ASC ctr=61*;NALP3 yeast rt=49
C[C@]12CCC3C(CC[C@H]4C[C@H](OC(=O)c5cccnc5)CC[C@]34C)C1CCC2=O (stereo partly drawn),x,-22,x,x,x,54*,60*,
COc1ccc(C[C@H]2NC[C@H](O)[C@H]2OC(C)=O)cc1,x,71,x,2,x,98*,99*,
ClCC(Br)CBr (stereo not drawn),x,1,x,x,x,-11,x,
CCN(CC)CCCOC(=O)C(OC(C)C)(c1ccccc1)c1ccccc1,10,19,0,-10,-2,16,x,
C[C@]12CCC3C(CC[C@H]4C[C@H](O)CC[C@]34C)C1C[C@H](O)[C@@H]2O (stereo partly drawn),x,-2,x,x,x,51*,50*,
CC(=O)[C@H]1CCC2C3CC[C@H]4C[C@@H](O)CC[C@]4(C)C3CC[C@@]21C (stereo partly drawn),x,224,x,x,x,49,x,
C[C@]12CCC3C(CC[C@H]4C[C@H](O)CC[C@]34C)C1CCC2=O (stereo partly drawn),x,-2,x,x,x,53*,68*,
C[C@H]1C[C@@H](C)C(=O)[C@@H]([C@H](O)CC2CC(=O)NC(=O)C2)C1,100*,430*,-3,7,-2,98*,99*,Casp1 ASC ctr=100*;NALP3 yeast rt=99*
C[C@]12CCC3C(CC[C@H]4C[C@@H](O)CC[C@]34C)C1C[C@H](Br)[C@@H]2O (stereo partly drawn),x,201,x,x,x,62*,70*,
O=c1[nH]c(=S)n(-c2ccc(Br)cc2)c(O)c1C=Nc1ccc(N2CCOCC2)cc1,-12,-17,-3,-11,-3,12,x,
Oc1ccc(/C=N/NP(=S)(c2ccccc2)c2ccccc2)cc1,23,-1,-6,-33,-1,56*,74*,Casp1 ASC ctr=65*;NALP3 yeast rt=57*
O=[N+]([O-])NC1=NCCN1Cc1ccc(Cl)nc1,17,-4,1,-7,-1,7,x,
